Laboratory results from ChEMBL document CHEMBL1138950, “Benzimidazole derivatives bearing substituted biphenyls as hepatitis C virus NS5B RNA-dependent RNA polymerase inhibitors: structure-activity relationship studies and identification of a potent and highly selective inhibitor JTK-109” (J Med Chem, 2006).

Key:
Hepatitis C virus [1] = assay: Inhibition of HCV subgenomic RNA replication in Huh5-2 cells at 10 uM after 48 hrs by replicon assay; assay type: functional, Hepacivirus hominis; settings: Huh-5-2, 48 h
[2] = molecular target: RNA-directed RNA polymerase (Hepacivirus hominis, UniProt O39930); assay: Inhibition of HCV 1b BK six His-tagged C-terminal truncated 544 amino acid NS5B RNA dependent RNA polymerase; parameters: species or system Hepatitis C virus subtype 1b
Chain of RNA-directed RNA polymerase (O39930 whole entry, the tested form may be a part): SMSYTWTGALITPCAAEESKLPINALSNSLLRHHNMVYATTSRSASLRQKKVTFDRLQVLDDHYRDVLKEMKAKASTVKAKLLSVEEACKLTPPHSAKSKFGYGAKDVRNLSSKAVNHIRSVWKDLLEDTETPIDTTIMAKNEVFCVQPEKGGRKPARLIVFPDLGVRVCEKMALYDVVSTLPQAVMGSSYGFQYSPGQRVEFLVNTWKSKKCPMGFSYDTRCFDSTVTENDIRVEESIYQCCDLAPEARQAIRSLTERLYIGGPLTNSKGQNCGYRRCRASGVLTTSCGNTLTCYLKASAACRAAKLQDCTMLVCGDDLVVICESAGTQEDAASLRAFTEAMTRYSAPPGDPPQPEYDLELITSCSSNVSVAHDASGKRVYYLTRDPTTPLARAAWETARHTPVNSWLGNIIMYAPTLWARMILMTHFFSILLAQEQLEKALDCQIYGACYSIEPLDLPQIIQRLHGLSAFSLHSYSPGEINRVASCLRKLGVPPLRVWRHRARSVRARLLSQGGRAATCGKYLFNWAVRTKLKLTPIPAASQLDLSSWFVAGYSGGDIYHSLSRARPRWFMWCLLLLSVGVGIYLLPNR
How it was run: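 HCV genotype 1b (BK) NS5B lacking 47 C-terminal residues, His6-tagged, E. coli-expressed; 7 nM enzyme with 5 µg HCV 3′X RNA template-primer, 50 µM each ATP/GTP/CTP, 2 µM UTP plus [3H]-UTP; pH 7.5 Tris, 5 mM MgCl2. Compounds in DMSO (5% final). 60 min at 25 °C; TCA-precipitable radioactivity read. Triplicate, mean of three experiments.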

Hepatitis C virus [3] = assay: Inhibition of HCV subgenomic RNA replication in Huh5-2 cells after 48 hrs by replicon assay; assay type: functional, organism-based, Hepacivirus hominis; settings: Huh-5-2, 48 h
How it was run: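 Huh-5-2 cells (Huh-7-derived, genotype 1b subgenomic replicon with luciferase reporter) seeded at 5 × 10^3 per well in DMEM with 10% FBS, 37 °C, 5% CO2; compounds added next day, 48 h exposure; luciferase activity read. EC50 is the concentration reducing replication by 50%. Triplicate, mean of three experiments.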

Huh-5-2 = assay: Viability of Huh5-2 cells by MTT assay; assay type: functional; settings: Homo sapiens
[4] = Therapeutic index, CC50 for viability of Huh5-2 cells/EC50 for inhibition of HCV subgenomic RNA replication; assay type: cell-based, Huh-5-2; settings: human, read-out: Ratio CC50/EC50
[5] = Plasma concentration in rat at 30 mg/kg, po after 1 hr; assay type: ADME, organism-based; parameters: dose 30 mg/kg, route oral
How it was run: (§1)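 Rats dosed orally at 30 mg/kg; plasma sampled at 1 and 2 h; n = 2 or 3.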

[6] = Plasma concentration in rat at 30 mg/kg, po after 2 hrs; assay type: ADME, organism-based; parameters: dose 30 mg/kg, route oral; how it was run: as §1
[7] = Distribution coefficient, log D at pH 7.2; assay type: physicochemical; settings: octanol/water
[8] = Apparent permeability in Caco-2 cells; assay type: ADME, cell-based; settings: human

| IC50 [2] [nM] | EC50 (Hepatitis C virus [3]) [nM] | concentration at 1 h [5] [nM] | concentration at 2 h [6] [nM] | logD [7] | Papp [8] [×10⁻⁶ cm/s] | Structure (SMILES) | inhibition at 10 µM (Hepatitis C virus [1]) [%] | CC50 (Huh-5-2) [nM] | selectivity ratio [4] |
| --- | --- | --- | --- | --- | --- | --- | --- | --- | --- |
| 14 | 460 | 1000 | 300 | – | – | CC(=O)Nc1ccc(-c2ccc(Cl)cc2)c(COc2ccc(-c3nc4cc(C(=O)O)ccc4n3C3CCCCC3)c(F)c2)c1 | – | 24000 | 52 |
| 21 | 380 | 1300 | 600 | – | – | CCCNC(=O)c1ccc(-c2ccc(Cl)cc2)c(COc2ccc(-c3nc4cc(C(=O)O)ccc4n3C3CCCCC3)c(F)c2)c1 | – | 24000 | 63 |
| 16 | 150 | 900 | 1100 | – | – | CC(=O)N(C)c1ccc(-c2ccc(Cl)cc2)c(COc2ccc(-c3nc4cc(C(=O)O)ccc4n3C3CCCCC3)c(F)c2)c1 | – | 26000 | 173 |
| 13 | 200 | 1100 | 300 | – | – | CC(C)NC(=O)c1ccc(-c2ccc(Cl)cc2)c(COc2ccc(-c3nc4cc(C(=O)O)ccc4n3C3CCCCC3)c(F)c2)c1 | – | 22000 | 110 |
| 12 | 160 | 1600 | 1800 | – | – | CN(C)C(=O)c1ccc(-c2ccc(Cl)cc2)c(COc2ccc(-c3nc4cc(C(=O)O)ccc4n3C3CCCCC3)c(F)c2)c1 | – | 26000 | 163 |
| 12 | 360 | 700 | 500 | – | – | CNC(=O)c1ccc(-c2ccc(Cl)cc2)c(COc2ccc(-c3nc4cc(C(=O)O)ccc4n3C3CCCCC3)c(F)c2)c1 | – | 25000 | 69 |

The next lines start with the molecule.

| Structure (SMILES) | IC50 [2] [nM] | EC50 (Hepatitis C virus [3]) [nM] | concentration at 1 h [5] [nM] | concentration at 2 h [6] [nM] | logD [7] | Papp [8] [×10⁻⁶ cm/s] | inhibition at 10 µM (Hepatitis C virus [1]) [%] | CC50 (Huh-5-2) [nM] | selectivity ratio [4] |
| --- | --- | --- | --- | --- | --- | --- | --- | --- | --- |
| Cc1nc(COc2ccc(-c3nc4cc(C(=O)O)ccc4n3C3CCCCC3)cc2)c(-c2ccc(Cl)cc2)o1 | 580 | > 10000 | – | – | – | – | 30 | 39000 | – |
| O=C(O)c1ccc(-c2ccc(Cl)cc2COc2ccc(-c3nc4cc(C(=O)O)ccc4n3C3CCCCC3)cc2)cc1 | 58 | > 10000 | – | – | 3.26 | 23.4 | – | > 50000 | – |
| CCN(C(C)=O)c1ccc(-c2ccc(Cl)cc2)c(COc2ccc(-c3nc4cc(C(=O)O)ccc4n3C3CCCCC3)c(F)c2)c1 | 19 | 140 | 1500 | 800 | – | – | – | 25000 | 179 |
| O=C(O)c1ccc2c(c1)nc(-c1ccc(OCc3cc(C(=O)N4CCOCC4)ccc3-c3ccc(Cl)cc3)cc1F)n2C1CCCCC1 | 14 | 280 | 1100 | 500 | – | – | – | 25000 | 89 |
| O=C(O)c1ccc2c(c1)nc(-c1ccc(OCc3cc(C(=O)N4CCCCC4)ccc3-c3ccc(Cl)cc3)cc1F)n2C1CCCCC1 | 18 | 270 | 2200 | 700 | – | – | – | 24000 | 89 |
